This is one part of a sample in which hits are shown more often than they occur.
Insulin prom act – TRM-6 insulin promoter activation; TRM-6 cells, insulin promoter eGFP reporter, imaging; plate-scaled: unstimulated 0, stimulated control 100; activation, % at 2 µM; 130,000 compounds, 0.81% hits; AID 1296;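 active means activation at 2 µM above a set limit, confirmed on inspection of the cell images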;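 further: share of cells whose green reporter signal exceeds an intensity cutoff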
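System – human fetal islet-derived TRM-6 cells with tamoxifen-inducible insulin promoter–eGFP reporter · Amount – 1,000 cells per well · Schedule – overnight tamoxifen, then two-day compound incubation at 37 °C · Detection – high-content imaging of fixed cells with Hoechst nuclear stain · Read-out – percent cells above green-intensity threshold, converted to percent activation versus plate controls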
The depositor's hits bear a star.

SMILES | Insulin prom act
CN(C)C(=O)COc1ccc2cc(-c3ccccc3)c(=O)oc2c1 | -27
COc1ccc(/C=C2\SC(=NCc3ccccc3)N(Cc3ccccc3)C2=O)cc1OC | 9
CCOC(=O)c1c(C)[nH]c(C)c1C(=O)CSc1ncccn1 | -3
O=[N+]([O-])c1cc(C(F)(F)F)ccc1N1CCN(S(=O)(=O)c2ccc3c(c2)CCCC3)CC1 | 0
CN(C)CCCOC(=O)c1ccccc1 | 327
COc1ccc(N=Cc2sc(O)c3ccccc23)cc1 | 0
N=c1c2c(-c3ccccc3)c(-c3ccccc3)n(Cc3ccco3)c2ncn1CCO | 327
Cc1cc(C)c(S(=O)(=O)N2CCOC2CNC(=O)C(=O)NCCc2c[nH]c3ccccc23)c(C)c1 (configuration not stated) | 310*
CCc1ccc(-c2nnn(CCC(=O)OC)n2)cc1 | -6
COc1cc(C2C3CN(C)CC=C3C(C#N)=C(N)C2(C#N)C#N)ccc1OC(C)C (configuration not stated) | 257*
CCC(C)(C)NC(=O)C(c1cccnc1)N(C(=O)c1csnn1)c1ccc(C)cc1 (configuration not stated) | 5
COc1ccc(-c2nc3cc(NC(=O)c4ccc5c(c4)OCO5)ccc3o2)cc1 | -9
Cc1ccc(N=Nc2c(N)nn3c(C)cc(C)nc23)cc1 | -82
CN(CC(=O)Nn1cnnc1)S(=O)(=O)c1ccc(Br)cc1 | -3
O=C1OC(N2CCN(C/C=C/c3ccccc3)CC2)c2ccccc21 (configuration not stated) | -83
CC(=O)c1cccc(NC(=O)N2CCCC2C(=O)Nc2ccc3c(c2)OCCO3)c1 (configuration not stated) | 493*
CCCCn1c(-c2ccc([N+](=O)[O-])cc2)n[nH]c1=S | -7
CC1CCc2c(nc3ncnn3c2NCCN(C)C)C1 (configuration not stated) | 0
COc1ccc(C(=O)Cn2c(NCCO)nc3ccccc32)cc1OC | -87
CCCN1C(=O)C(O)(C2CC(=O)CC(C)(C)O2)c2ccccc21 (configuration not stated) | 348
CCOC(=O)N1CCN(C(=O)CSc2ncccn2)CC1 | 186*
N#CC1=C(N)C(C#N)(C#N)C(c2cccnc2)C2COCC=C12 (configuration not stated) | 0
Cc1ccc(C(=O)c2cn[nH]c2-c2ccccc2O)cc1 | 0
COc1ccc(N=C2S/C(=C\c3cccs3)C(=O)N2CC(C)C)cc1 | -3
CCOc1ncccc1C(=O)N1CCN(Cc2ccc3c(c2)OCO3)CC1 | 7
SMILES | Insulin prom act
O=C(O)CCc1ccc(-c2cccs2)n1CC(=O)Nc1ccccc1C(F)(F)F | 0
CCS(=O)(=O)N1CCN=C1SCc1cccnc1 | -8
N#Cc1cccc(NC(=O)CSc2ccccc2)c1 | -9
CCOc1ccc(C(=O)Nc2cc(NC(=O)c3ccc(OCC)c(Cl)c3)cc(C(=O)O)c2)cc1Cl | -6
Cc1ccc(-n2c(Cl)c(Cl)nc(Cl)c2=O)cc1 | 233*
Cc1cc(C)n(CC(=O)n2c3ccccc3c3ccccc32)n1 | -4
CCC(=O)Nc1cc(C(=O)OCC(=O)c2ccccc2)ccc1C | 0
COc1ccc(C2SCCN2C(=S)Nc2cccc(C(F)(F)F)c2)cc1 (configuration not stated) | 122
CN(C)CCN(C(=O)c1cccc(Cl)c1)c1nc2c(Cl)cccc2s1 | -10
CC1CCN(C(=O)Cn2c(SCC(=O)Nc3nccs3)nc3ccccc32)CC1 | 154*
CCOc1ccc2c(c1)C(C)=CC(C)(C)N2C(=O)Nc1ccccc1 | 81*
Cc1cc(C)n(-c2ccc(Cl)c(C(=O)Nc3ccc(-c4nnc5n4CCCCC5)cc3)n2)n1 | 9
CC(c1ccccc1)n1cc(C(=O)NCc2cccnc2)nn1 (configuration not stated) | 0
CCOC(=O)C1CCCN(C(=O)C2CC(=O)N(c3ccc(C)cc3)C2)C1 (configuration not stated) | -15
Oc1ccc(N2CCN(C(=S)NCCc3ccccc3)CC2)cc1 | -6
CCNC(=O)c1ccc(N(C)S(=O)(=O)c2cccs2)cc1 | 0
Cc1cc(C)cc(N(CC(=O)N2CCOCC2)S(=O)(=O)c2ccccc2)c1 | 72
S=C1NCCc2ccccc2C1c1ccccc1Cl (configuration not stated) | 469*
O=C(NCc1ccncc1)c1cc(C(=O)C2CC2)c[nH]1 | 7
CN(C)C(=O)CN(c1ccc2c(c1)OCO2)S(C)(=O)=O | -71
Cc1ccc(-c2ccc(CCC(=O)O)n2-c2cccc(O)c2)cc1 | 291*
CC(C)C(NC(=O)C12CC3CC(CC(C3)C1)C2)C(=O)N/N=C/C1=C(N2CCOCC2)C(=C\c2ccc([N+](=O)[O-])cc2)/CC1 (configuration not stated) | 176
O=C(O)c1ccoc1CN1CCCCC1 | -10
Cc1ccc(C(=O)N2CCN(C(=O)CN3CCOCC3)C2)cc1 | -4
CN(C)CCNc1c2c(nc3nnnn13)CCCC2 | 0
SMILES | Insulin prom act
CC(C)(C)C(=O)Nc1cccc2[nH]ncc12 | 0
O=C(NCc1ccco1)c1cc([N+](=O)[O-])cc([N+](=O)[O-])c1 | -67
Cc1onc(-c2c(Cl)cccc2Cl)c1C(N)=S | 0
CCOC(=O)c1ccc(NC(=O)C(=O)NCc2ccc(/C=C(/C#N)C(=O)NCCOC)o2)cc1 | -7
COc1ccc(S(=O)(=O)NCC(c2cccnc2)N2CCN(c3ccccc3OC)CC2)cc1C (configuration not stated) | 186*
Cc1nc([N+](=O)[O-])c(C(=O)OCc2ccccc2F)n1C | 6
COc1ccccc1OCc1ccc(C(=O)NC(C)(C)C)o1 | 50
O=c1c2ccccc2nnn1CSc1nnc(-c2cccs2)n1Cc1ccccc1 | 4
CCC(C(=O)NCc1cccnc1)c1ccccc1 (configuration not stated) | 440*
CCN1/C(=C\c2ccc3cc(C)ccc3[n+]2CC)Sc2cc(C)c(C)cc21 | 413*
O=C(NCc1ccccc1C(F)(F)F)C12CN(Cc3ccccc3)CC1C(c1ccc([N+](=O)[O-])cc1)=NO2 (configuration not stated) | -5
COc1ccc(CCNC(=O)CSc2ncn[nH]2)cc1 | -86
CCN1CCCc2cc(CN(CCN3CCOCC3)C(=S)Nc3ccccc3C)ccc21 | -8
CCOc1ccccc1NC(=O)N1CCCC1C(=O)Nc1ccc(-n2cnnn2)c(C)c1 (configuration not stated) | 4
COc1ccc(-n2c(Cn3c(=O)sc4ccccc43)nnc2SC)cc1 | 12
O=C(O)c1ccc(Nc2ncnc3c2cnn3Cc2ccccc2)cc1 | 0
COC(=O)C(C)Sc1nc2c(c(-c3ccc(OC)cc3)c1C#N)-c1ccccc1C2=O (configuration not stated) | -82
NC(=O)C1(N2CCCCC2)CCN(CC(=O)Nc2ccccc2-c2ccccc2)CC1 | 106
O=S(=O)(NCc1ccc2c(c1)OCO2)c1cccc(S(=O)(=O)N2CCOCC2)c1 | 0
CSCc1ccc(C(=O)Nc2cccc(C)c2C)cc1 | 3
N#Cc1c(-c2ccccc2)ccn(Cc2ccc(Cl)cc2)c1=O | 9
O=C(NCc1cccnc1)C1c2ccccc2C(=O)N1Cc1ccco1 (configuration not stated) | -4
CC(C)CN1C(=O)/C(=C/c2cccs2)NC1=S | 431*
CC(CN(C)Cc1ccccc1)OC(=O)c1ccc2c(c1)OCCO2 (configuration not stated) | -4
O=S(=O)(NC1CCCC1)c1cccc(S(=O)(=O)N2CCC(n3nnc4ccccc43)CC2)c1 | 157*
CCOc1ccc(N(C(=O)Cn2nnc3ccccc32)C(C(=O)NC(C)(C)CC)c2cccn2C)cc1 (configuration not stated) | 462*
O=C(Nc1cccc(Cl)c1)Nc1nnc(CSCCOc2ccc(Cl)cc2)s1 | 7
CCOC(=O)N1CCC(=NNC(=O)c2cc3ccccc3cc2O)CC1 | 8
CSc1ccc(/C=N/NC(=O)CNc2ccc3ccccc3c2)cc1 | 369*
CCOC(=O)c1ccccc1NC(=O)COc1cc(=O)n(CC)c2ccccc12 | 307

Source: PubChem BioAssay (Columbia University Molecular Screening Center)
